Experimental findings from ChEMBL document CHEMBL1138746, “Indolebutylamines as selective 5-HT(1A) agonists” (J Med Chem, 2004) are described below.

The nature of assay [1]: Inhibition of hydroxytryptamine 2C receptor.
Assay [2] concerns the target D(2) dopamine receptor (Rattus norvegicus, UniProt P61169). Briefly: Displacement of [3H]spiperone from dopamine D2 receptor of rat striatal membranes. The assay is classed as cell membranes, Membrane. In outline:
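Rat striatal membranes (0.3–1.0 mg protein/mL) were incubated with 0.1 nM [3H]spiperone in Tris-HCl buffer (pH 7.1) containing 120 mmol/L NaCl, 5 mmol/L KCl, 1 mmol/L CaCl2, 1 mmol/L MgCl2 and 0.1% ascorbic acid, at 37 °C for 15 min. Bound ligand was separated by filtration with three ice-cold washes. Nonspecific binding was defined with 1 mmol/L (+)-butaclamol. IC50 (50% inhibition of binding) came from 5–10 concentrations, each in triplicate.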
On the technique in general: Displacement assays read how much labelled ligand stays bound in the presence of the test substance.

The target of assay [3] is T1, D(4) dopamine receptor (Homo sapiens, UniProt P21917).
T1 sequence (P21917 whole entry): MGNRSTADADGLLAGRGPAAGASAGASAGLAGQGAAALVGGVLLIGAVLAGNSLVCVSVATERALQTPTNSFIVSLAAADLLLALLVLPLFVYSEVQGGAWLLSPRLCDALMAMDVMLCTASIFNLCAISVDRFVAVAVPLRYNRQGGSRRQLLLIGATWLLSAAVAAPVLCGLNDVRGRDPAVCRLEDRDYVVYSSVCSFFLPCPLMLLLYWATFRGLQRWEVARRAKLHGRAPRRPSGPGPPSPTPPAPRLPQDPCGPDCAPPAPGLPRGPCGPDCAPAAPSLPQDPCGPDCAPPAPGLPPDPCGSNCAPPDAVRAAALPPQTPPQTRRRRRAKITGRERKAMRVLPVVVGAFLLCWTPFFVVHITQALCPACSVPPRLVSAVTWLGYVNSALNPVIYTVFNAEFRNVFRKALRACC
As to the kind of experiment: Inhibition of dopamine D4 receptor.

Assay [4] can be described thus: Inhibition of hydroxytryptamine 2A receptor.
Assay [5] deals with T2, 5-hydroxytryptamine receptor 1A (Rattus norvegicus, UniProt P19327).
T2 sequence (P19327 whole entry): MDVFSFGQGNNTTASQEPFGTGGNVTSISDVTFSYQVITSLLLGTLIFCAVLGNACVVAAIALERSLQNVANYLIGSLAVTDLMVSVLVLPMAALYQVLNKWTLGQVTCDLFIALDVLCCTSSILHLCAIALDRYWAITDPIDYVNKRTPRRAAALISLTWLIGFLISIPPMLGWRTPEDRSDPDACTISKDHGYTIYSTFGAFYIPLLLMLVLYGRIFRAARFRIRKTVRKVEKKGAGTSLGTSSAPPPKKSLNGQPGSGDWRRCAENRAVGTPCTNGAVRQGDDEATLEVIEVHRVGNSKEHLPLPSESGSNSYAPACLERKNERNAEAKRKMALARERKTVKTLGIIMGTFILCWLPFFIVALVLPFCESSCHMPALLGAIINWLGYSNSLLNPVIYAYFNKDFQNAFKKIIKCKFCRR
As to the kind of experiment: Inhibition of 8-OH DPAT bindign to rat hydroxytryptamine 1A receptor in hippocampal membranes.

D(2) dopamine receptor, sequence (P61169 whole entry): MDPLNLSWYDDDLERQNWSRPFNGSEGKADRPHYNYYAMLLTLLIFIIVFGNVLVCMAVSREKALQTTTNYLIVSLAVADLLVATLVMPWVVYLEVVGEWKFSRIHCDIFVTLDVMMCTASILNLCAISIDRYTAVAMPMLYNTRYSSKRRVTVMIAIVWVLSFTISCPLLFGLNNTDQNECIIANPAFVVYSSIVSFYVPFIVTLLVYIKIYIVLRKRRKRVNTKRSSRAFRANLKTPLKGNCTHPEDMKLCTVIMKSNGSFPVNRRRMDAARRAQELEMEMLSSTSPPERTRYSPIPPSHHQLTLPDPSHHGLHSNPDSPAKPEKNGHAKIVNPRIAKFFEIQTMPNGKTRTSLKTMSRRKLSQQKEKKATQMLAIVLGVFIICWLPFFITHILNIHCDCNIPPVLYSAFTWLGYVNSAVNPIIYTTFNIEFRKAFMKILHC

In the case of `O=C1c2ccccc2S(=O)(=O)N1CCCCN1CCN(c2ncccn2)CC1` [IPSAPIRONE], the IC50 (usually the concentration that inhibits the measured activity by half) is above 1000 nM in assay [1]; 2900 nM in assay [2]; 1800 nM in assay [3]; 2600 nM in assay [4]; 8.2 nM in assay [5].
